Data: ChEMBL document CHEMBL4513216, “Probing the Open Global Health Chemical Diversity Library for Multistage-Active Starting Points for Next-Generation Antimalarials” (ACS Infect Dis, 2020)

assay: Toxicity liver stage against HepG2, at 10uM; assay type: cell-based; design: test concentration 10 uM, cell line HepG2-A16-CD81EGFP; conditions: human, HepG2-A16-CD81EGFP cells; read-out: INHIBITION
In short: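 Uninfected HepG2-A16-CD81EGFP cells, 3 × 10^3 per well, 1536-well, plated on prespotted compound at 10 μM final, parasite-free screening media added to match infected plates; puromycin 10 μM positive, DMSO 0.5% negative; run in parallel with 48 h PbLuc assay at 37 °C, 5% CO2; viability by CellTiter-Glo luminescence, normalized to controls.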

SMILES	cytotoxicity at 10 µM
O=C(N1CCOCC1)n1cnc2ccccc21	-3.11%
Cc1ccc(Cl)cc1N1CCN(CC(=O)NC(C)c2ccco2)CC1 (stereo not given)	5.89%
COc1ccc(CN2C[C@@H]3OCC(=O)N(Cc4nccn4C)[C@@H]3C2)cc1	4.24%
CC(C)NC(=O)COc1cccc(-c2nc(C(C)C)no2)c1	-5.77%
CCC(=O)NC(c1cccnc1)c1cc(C)ccc1C (stereo not given)	-2.8%
CC(C)[C@H](NC(=O)Cn1nc2c(cc1=O)CCCC2)C(=O)O	1.85%
COC(=O)CC1CCN(C(=O)c2ccc(-n3nnnc3C)cc2)CC1	-6.72%
O=C(NCCN1CCCCC1)c1nc(-c2ccc3cc[nH]c3c2)no1	-8.54%
Cn1cc(I)c(C(=O)NCCCn2cc(Br)cn2)n1	6.54%
CCC(=O)Nc1c(C)nn(COc2cccc(F)c2)c1C	7.77%
CCn1cc(CN(C)S(=O)(=O)c2ccc(C(C)C)cc2)cn1	20.1%
c1cc(-c2nn3c(CN4CCOCC4)nnc3s2)ccn1	11%
COc1c(CC2CC(CO)=NO2)c(Br)c2c(c1OC)OCO2 (stereo not given)	-1.43%
CCn1nccc1CNC(=O)NC1CCCCC1	-27.5%
CN1CCC(Cc2cnc(CNC(=O)Cc3cccc(F)c3)cn2)CC1	-2.67%
O=C(C1CC1)N1C[C@H]2CCCN(S(=O)(=O)c3cccc(F)c3)[C@H]2C1	5.11%
CC(C)N1CCC(Cn2cc(C(N)=O)cn2)CC1	6.39%
CS(=O)(=O)N1CCCC(Cc2cnc(Br)cn2)C1 (stereo not given)	17.3%
CC(=O)N1CCn2c(nnc2C2CCCCN2Cc2ccccc2Cl)C1 (stereo not given)	10.6%
O=C1CO[C@H]2CN(Cc3cccc4[nH]ccc34)C[C@@H]2N1C1CCOCC1	-17.3%
Nc1nccnc1C1CN(C(=O)c2cnc(C3CC3)nc2)CCO1 (stereo not given)	-27%
CC(=O)N1CCCC(c2ncncc2-c2ccncc2)C1 (stereo not given)	-15.3%

SMILES	cytotoxicity at 10 µM
CN1CCCCC1c1ncc2c(n1)CCN(CCCc1ccccc1)C2 (stereo not given)	-30.5%
c1cc(CN2CCCC(c3nnc(-c4cnccn4)o3)C2)ccn1 (stereo not given)	-9.14%
Cc1nc(CCC(=O)NC2CCC2)cc(C2CCCNC2)n1 (stereo not given)	1.09%
O[C@@H]1CN(Cc2cccnc2)C[C@H]1Oc1ccccc1	-23.2%
O=C1Nc2ccccc2CC12CCCN2Cc1ccc(C(F)(F)F)cc1 (stereo not given)	30.2%
CN(C)Cc1ccnc(NS(=O)(=O)Cc2cccc(F)c2)c1	1.76%
Cc1noc(C)c1CN(C)C(=O)C1CCN(S(N)(=O)=O)CC1	7.47%
CC(C)(C)n1ncc(C(=O)NCCCC(N)=O)c1C(F)(F)F	8.85%
CSc1c[nH]nc1NS(=O)(=O)c1cc(F)ccc1C	6.98%
CC1CCN(c2ccc(C(=O)N3CCCC3c3ccc[nH]3)cn2)CC1 (stereo not given)	2.84%
Cc1occc1C(=O)NCC(=O)N(C)CCCOc1ccc(F)cc1	-41.9%
COC(=O)c1ccc(N(C(=O)c2cscn2)C(C)C)c(C)c1	1.7%
Cc1cc2n(n1)CC(CNCc1cc(C)on1)CN2 (stereo not given)	-7.93%
Cc1cc(C)n(CC2CCN(CC(O)COc3ccccc3)CC2)n1 (stereo not given)	-5.58%
CC1COCCN1C(=O)Cc1cc(Cl)c2c(c1)OCCO2 (stereo not given)	-4.29%
Cc1c(COc2ccccc2)cccc1NC(=O)N1CC[C@H](O)C1	13.7%
Fc1ccc(CNCCn2cccn2)cc1F	-8.01%
COc1cc(C(C)NCc2cscn2)ccc1SC(F)F (stereo not given)	0.762%
Cc1cc(NC(=O)c2nc(N3CCCC3)ncc2Cl)ccc1Br	-7.2%
O=C(c1cc2c([nH]c1=O)CCC2)N1CCCC1c1ccccn1 (stereo not given)	-3.18%
CC(C)OCCSc1nnnn1C1CCOCC1	-0.494%
CC(c1ccc(C(F)(F)F)cc1)N1CCN(CCS(C)(=O)=O)CC1 (stereo not given)	3.25%

SMILES	cytotoxicity at 10 µM
CCSc1cc(C(=O)NCCNC(=O)Cc2ccccc2)ccn1	-6.41%
Cc1cc(NC2CCc3ncnn3C2)n2nc(C(F)(F)F)nc2n1 (stereo not given)	2.93%
COc1cc(CNCCNC(=O)c2ccc(O)cc2)ccc1SC	9.72%
CCn1cc(S(=O)(=O)NC(CO)Cc2ccccc2)cn1 (stereo not given)	6.07%
CCc1nc(CNC2CCCCNC2=O)cs1 (stereo not given)	8.74%
N#Cc1ccc(N2CCN(c3cnccn3)CC2)c(C(F)(F)F)c1	46.6%
NS(=O)(=O)c1cnn(CCC(=O)N(C2CCCCC2)C2CC2)c1	-0.157%
CCC1C(=O)NCCN1c1ccnc(C(C)(C)C)n1 (stereo not given)	-8.37%
CCC1C(=O)NCCN1c1cc(C)ncn1 (stereo not given)	3.41%
CCS(=O)(=O)NC(CCSC)C(=O)Nc1cccc(C)c1C (stereo not given)	-2.51%
O=C(Cc1ccccc1F)NCC1CCN(CCc2ccccc2)C1 (stereo not given)	-43.5%
Cc1cccc(C)c1CCNC(=O)N1CCCC2(C1)OCCO2	-3.47%
O=C(CN1CCCCC1Cn1cccn1)NC1CCN(C2CC2)CC1 (stereo not given)	-4.43%
Cn1cccc1CNC(=O)N(CCO)C1CCCc2ccccc21 (stereo not given)	-7.45%
CC(=O)NC(C)c1ccc(OCC2CC2)c(F)c1 (stereo not given)	-7.81%
Cc1csc(CNC(=O)Nc2cc(C(F)(F)F)c[nH]c2=O)n1	-13.7%
COC(=O)CS(=O)(=O)CCC(=O)N1CCCC1c1ccsc1 (stereo not given)	-16.5%
Cc1csc([C@@H]2C[C@@H]3CCN(Cc4cc(C)on4)C[C@H]3O2)n1	-106%
CC(C)(C)NC(=O)CN1CCCC(c2ccc(C(=O)O)cc2)C1 (stereo not given)	-6.17%
CSc1ccc(CN(CCO)C(=O)CCc2ccc(O)cc2)cc1	-0.711%
Cc1ccsc1CN(C)c1cc(N2CCOCC2)ncn1	-0.33%
COc1ccc(CCn2ccnc2-c2cc3n(n2)CCCNC3)cc1	8.07%

SMILES	cytotoxicity at 10 µM
O=C1CC(C(=O)O)C2(CCN(C(=O)Nc3ccccc3Cl)CC2)N1 (stereo not given)	2.14%
Cc1cc(C[C@@H]2COC[C@@H]2NC(=O)CNC(=O)N(C)C)on1	2.57%
Cc1ccc(OC2(C(=O)NC(C)Cc3ccncc3)CCNCC2)cc1 (stereo not given)	-9.89%
COCc1ncc(CN2CCC(Oc3ccccc3C)CC2)cn1	1.09%
COCc1cn(CC2CCN(Cc3cc(C)[nH]n3)CC2)nn1	-2.44%
CN(C)CCN1CC(C(=O)NCc2cccc(-n3cccn3)c2)CC1=O (stereo not given)	-0.0342%
CC[C@H]1COCCN1C(=O)c1cnc(-c2ccccc2)nc1C	2.84%
O=C1CCCc2occ(C(=O)N3CCCC(O)(CO)C3)c21 (stereo not given)	-10.1%
Cc1ncc(C(=O)N2CCC(N3C[C@@H](C)O[C@@H](C)C3)CC2)c(=O)[nH]1	3.42%
Cn1nc(CO)c2c1CCN(c1ncnc3c1CCNCC3)C2	0.549%
CC(C)SCC(=O)N1Cc2cnc(-c3ccccc3)nc2C1	1.2%
CN(CCc1ccccn1)C(=O)CCC1CCCN(c2ccncc2)C1 (stereo not given)	-3.48%
CO[C@H]1CN(C(C)C)C[C@@H]1NC(=O)c1cc(-c2ccccc2F)n[nH]1	-6.01%
Cc1nc(C(C)C)ncc1C(=O)N1CCCC(N2CCCC2)C1 (stereo not given)	-20.1%
CC1CCN(CCCNS(=O)(=O)Cc2ccccc2F)CC1	-8.79%
CN(C)C(=O)N1CCN(C(=O)CCc2ccccc2)[C@H]2CS(=O)(=O)C[C@H]21	-17.1%
CC(C)c1cc(N2CCN(c3ccc(O)cc3)CC2)n2nccc2n1	-5.76%
CCn1nc(CC(C)C)cc1C(=O)N1CC[C@@H](O)C1	16.5%
CC(C)C(=O)N1CCN(C(=O)c2cscn2)[C@H]2CS(=O)(=O)C[C@H]21	-7.15%
Cc1c[nH]c(CN(C)C(=O)c2cccc(CCC(C)(C)O)c2)n1	-6.85%
Cc1cc2cc(C(=O)N3CC[C@H](O)[C@]4(CCCO4)C3)ccc2o1	1.01%
Cc1cccnc1C(=O)N1CCCCC1c1[nH]ncc1S(C)(=O)=O (stereo not given)	5.92%

SMILES	cytotoxicity at 10 µM
c1ccc(COc2ccccc2CNC2CCc3ncnn3C2)cc1 (stereo not given)	-10.2%
CCN(CC1CCOC1)C(=O)c1ccccc1N1CCOCC1 (stereo not given)	-13.6%
CN(CCn1cccn1)S(=O)(=O)N1CCCC1c1ccco1 (stereo not given)	-9.56%
Cc1cc(CC(=O)N(CC2CN(C)CCO2)c2nccs2)no1 (stereo not given)	-7.49%
Cc1cc(CN(C)C(=O)NCc2cccc(N3CCCC3=O)c2)no1	-12.4%
COCCOc1ccc(NC(=O)C2CCCN(C(N)=O)C2)cn1 (stereo not given)	-8.9%
Cc1cccc(-c2nc(CN(Cc3cccs3)CC3CCCO3)no2)c1 (stereo not given)	-3.01%
Cc1ccc(N2CCCC(NCc3cscn3)C2)nn1 (stereo not given)	-7.2%
CCN(Cc1nc2c(cnn2C)c(=O)[nH]1)c1cccc(Cl)c1	1.18%
Cc1nc(CN(C)C2CCN(Cc3ccc4c(c3)OCCO4)C2)no1 (stereo not given)	-4.79%
Fc1ccc(-c2cnc(C3CCCN3)cn2)cc1 (stereo not given)	-2.79%
Cc1cc(C[C@@H]2CCC[C@H]2NCc2cc(C)c(O)c(C)c2)on1	3.37%
CN(Cc1cncnc1)[C@@H]1CN(C(=O)c2ccco2)[C@@H]2CCCO[C@H]12	-113%
COCC(=O)N1CCC2(CC1)CC(COC)N(Cc1ccccn1)C2 (stereo not given)	-101%
CN(C)[C@@H]1CCN(c2ncccn2)[C@H]1Cc1ccncc1	-17.9%
O=C1COC2(CCN(Cc3cccs3)CC2)CN1c1ccccc1	-4.63%
CN1CCO[C@@H]2CN(C(=O)Cc3cccs3)CC[C@@H]2C1	-103%
CCc1ncnc2c1CCN(Cc1ccc(OC)cc1)CC2	-0.00161%
CN(C)CCn1c([C@@H]2CCCO2)cc2cccnc21	-25.4%
Cc1noc(C)c1CN1CC[C@@H]2O[C@@H](COCC(C)C)CC[C@@H]21	-0.125%
Cc1nc[nH]c1CN1C[C@H]2CC[C@@H](C1)N(C(=O)CCNS(C)(=O)=O)C2	-10.4%
CCc1nnc(SCC(=O)N2C[C@H]3CC[C@@H](C2)N(CC=C(C)C)C3)[nH]1	-6.18%
